Experimental data taken from ChEMBL document CHEMBL1152919, “Chloro-oxime derivatives as novel small molecule chaperone amplifiers” (Bioorg Med Chem Lett, 2009).
Values joined by “and” are separate entries in the source; they are usually repeats but may differ in a detail not shown here. Equal values may be shown once. Active and inactive are the calls of the source. No cut-off for these calls is given here.

Legend:
[1] = test system: SK-N-SH; experiment: Cytoprotective activity against 26S proteasome inhibitor MG132-induced stress in human SK-N-SH cells assessed as cell viability treated 1 hr before MG132 challenge measured after 24 hrs; assay type: functional, cell-based
Procedure, shortened: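 SK-N-SH cells, 12,500/well, exposed to compound 1 h ahead of MG-132 (5 µM final), then 24 h. Viability by ATPlite-1step luminescence; increased ATP% = (RLU compound − RLU DMSO)/RLU DMSO ×100, with DMSO as negative control. Tested 0.3–80 µM in twofold steps; EC50 from nonlinear regression curve fit; max cytoprotection >60% scored active.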

[2] = molecular target: T1, Heat shock factor protein 1 (Homo sapiens) (UniProt Q00613); experiment: Transcriptional activation of HSF1 in human HeLa cells assessed as granule formation treated for 3 hrs at 37 degC without heat shock by immunocytochemical staining
T1 sequence (whole entry): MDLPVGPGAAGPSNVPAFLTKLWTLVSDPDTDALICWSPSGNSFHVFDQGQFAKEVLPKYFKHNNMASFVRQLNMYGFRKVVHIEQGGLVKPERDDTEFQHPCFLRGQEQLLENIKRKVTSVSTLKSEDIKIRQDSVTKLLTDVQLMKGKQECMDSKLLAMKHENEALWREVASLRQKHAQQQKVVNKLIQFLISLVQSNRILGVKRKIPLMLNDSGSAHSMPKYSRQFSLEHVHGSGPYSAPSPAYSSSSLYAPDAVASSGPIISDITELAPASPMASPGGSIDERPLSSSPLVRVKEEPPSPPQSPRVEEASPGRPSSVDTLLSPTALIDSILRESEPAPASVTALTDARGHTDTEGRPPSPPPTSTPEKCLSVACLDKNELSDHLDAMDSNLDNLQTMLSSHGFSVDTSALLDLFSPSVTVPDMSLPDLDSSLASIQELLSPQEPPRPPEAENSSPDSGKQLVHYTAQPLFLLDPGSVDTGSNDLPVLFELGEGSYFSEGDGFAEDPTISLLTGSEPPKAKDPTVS

[3] = Cytotoxicity against human SK-N-SH cells by MTS assay; assay type: cell-based
Procedure, shortened: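 SK-N-SH cells, 14,000/well, seeded in DMEM with 10% FBS 18 h before compound (1:200 dilution; final 0.3–80 µM). MTS read-out; % inhibition = (MTS DMSO − MTS compound)/MTS DMSO ×100; CC50 by nonlinear regression; average SD across runs 14%.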

[4] = Cytotoxicity against human HeLa cells by MTS assay; assay type: cell-based
[5] = molecular target: T1, Heat shock factor protein 1 (Homo sapiens); experiment: Transcriptional activation of HSF1 in heat shock stress-induced human HeLa cells assessed as granule formation treated 1 hr before heat shock challenge measured after 2 hrs by immunocytochemical staining; assay type: cell-based
Procedure, shortened: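 HeLa cells given compound 1 h, then heat shock at 41 °C for 2 h without recovery; HSF1 immunocytochemical staining, quantified by high-content imaging. Range 0.3–80 µM, twofold dilution, 200-fold overall.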

[6] = molecular target: T2, Heat shock factor protein 1 (Homo sapiens, UniProt Q00613); experiment: Transcriptional activation of HSF1 in heat shock stress-induced human HeLa cells assessed as granule formation at 80 uM treated 1 hr before heat shock challenge measured after 2 hrs by immunocytochemical staining; assay type: cell-based
T2 sequence (Q00613 whole entry): T1 sequence (whole entry)

[7] = Homo sapiens, SK-N-SH, read-out: EC50

| SMILES | EC50 [1, 7] [µM] | Activity [2] | CC50 [3] [µM] | CC50 [4] [µM] | Activity [5] | EC50 ([1]; sk-n-sh) | Activity [6] |
| --- | --- | --- | --- | --- | --- | --- | --- |
| CCN(CC)CC(O)CO/N=C(\Cl)c1nc2ccccc2o1 (stereo unspecified) | 10.2 | inactive | 36.2 |  |  |  |  |
| CCCN(CC)CC(O)CO/N=C(\Cl)c1nc2ccccc2o1 (stereo unspecified) | 12.4 | inactive | 42.1 | 40.7 |  |  |  |
| CC(C)(C)NCC(O)CO/N=C(\Cl)c1nc2ccccc2o1 (stereo unspecified) |  | inactive | 24.7 | 55.4 | inactive | Not Active |  |
| OC(CO/N=C(\Cl)c1nc2ccc(F)cc2o1)CN1CCCCC1 (stereo unspecified) | 11 | inactive | 37.3 | > 80 |  |  |  |
| CCCCN(CCCC)CC(O)CO/N=C(\Cl)c1nc2ccccc2o1 (stereo unspecified) | 22.3 | inactive | 41 | > 80 |  |  |  |
| CCC(C)N(CC(O)CO/N=C(\Cl)c1nc2ccccc2o1)C(C)CC (stereo unspecified) | 20.9 | inactive | 54.2 |  | inactive |  | 62% and 25% |
| O=C(NOCC(O)CN1CCCCC1)c1nc2ccccc2o1 (stereo unspecified) |  |  | > 80 | > 80 |  | Not Active |  |
| CC(C)N(CCCF)CC(O)CO/N=C(\Cl)c1nc2ccccc2o1 (stereo unspecified) | 10.1 | inactive | 46 | 33.8 |  |  |  |
| Cc1ccc2nc(/C(Cl)=N/OCC(O)CN3CCCCC3)oc2c1 (stereo unspecified) | 6.1 | inactive | 28 | 18.8 |  |  |  |
| C/C(=N\OCC(O)CN1CCCCC1)c1nc2ccccc2o1 (stereo unspecified) |  |  | > 80 | > 80 |  | Not Active |  |
| OC(CO/N=C(\Cl)c1nc2cc(F)ccc2o1)CN1CCCCC1 (stereo unspecified) | 12 | inactive | 62.4 | > 80 |  |  |  |
| OC(CO/N=C(\Cl)c1nc2ccccc2o1)CN1CCC(F)(F)CC1 (stereo unspecified) | 26.4 | inactive | > 80 | > 80 |  |  | 49% |
| CCCN(CCC)CC(O)CO/N=C(\Cl)c1nc2ccccc2o1 (stereo unspecified) | 10.2 | inactive | 46.4 |  |  |  |  |
| OC(CO/N=C(\Cl)c1nc2ccccc2s1)CN1CCCC1 (stereo unspecified) |  | inactive | 31.1 | 60.1 |  | Not Active |  |
| OC(CO/N=C(\Cl)c1nc2c(ccc3ccccc32)o1)CN1CCCCC1 (stereo unspecified) | 5.2 | inactive | 17.4 | 18.9 |  |  |  |
| CCS(=O)(=O)c1ccc2oc(/C(Cl)=N/OCC(O)CN3CCCCC3)nc2c1 (stereo unspecified) | 5.9 | inactive | 44.2 | 41.4 |  |  |  |
| CN(C)S(=O)(=O)c1ccc2nc(/C(Cl)=N/OCC(O)CN3CCCCC3)oc2c1 (stereo unspecified) | 7.9 | inactive | 42.4 | 45.1 |  |  |  |
| CC(C)N(CCO)CC(O)CO/N=C(\Cl)c1nc2ccccc2o1 (stereo unspecified) | 8.2 | inactive | 30.6 | 50.2 |  |  |  |
| CC1CCCC(C)N1CC(O)CO/N=C(\Cl)c1nc2ccccc2o1 (stereo unspecified) | 11.1 | inactive | 36.2 | 78.9 |  |  |  |

| SMILES | EC50 [1, 7] [µM] | Activity [2] | CC50 [3] [µM] | CC50 [4] [µM] | Activity [5] | EC50 ([1]; sk-n-sh) | Activity [6] |
| --- | --- | --- | --- | --- | --- | --- | --- |
| Cc1ccc2oc(/C(Cl)=N/OCC(O)CN3CCCCC3)nc2c1 (stereo unspecified) | 9.5 | inactive | 34.6 |  |  |  |  |
| CC(=O)NCC(O)CO/N=C(\Cl)c1nc2ccccc2o1 (stereo unspecified) | 41.9 |  | > 80 | > 80 |  |  |  |
| CS(=O)(=O)NCC(O)CO/N=C(\Cl)c1nc2ccccc2o1 (stereo unspecified) | 39.3 |  | > 80 | 48.5 |  |  |  |
| CC1CC(C)CN(CC(O)CO/N=C(\Cl)c2nc3ccccc3o2)C1 (stereo unspecified) | 9.3 | inactive | 34 | 55.3 |  |  |  |
| OC(CO/N=C(/c1nc2ccccc2o1)C(F)(F)F)CN1CCCCC1 (stereo unspecified) |  |  | > 80 | > 80 |  | Not Active |  |
| OC(CO/N=C(\Cl)c1cc2ccccc2s1)CN1CCCCC1 (stereo unspecified) |  |  | 67.7 | > 80 |  | Not Active |  |
| OC(CO/N=C(\Cl)c1cc2ccccc2o1)CN1CCCCC1 (stereo unspecified) |  |  | > 80 | > 80 |  | Not Active |  |
| OC(CO/N=C(\Cl)c1nc2cccc(F)c2o1)CN1CCCCC1 (stereo unspecified) | 3.8 | inactive | 16.9 | 19.3 |  |  |  |
| Cl/C(=N\OCCCN1CCCCC1)c1nc2ccccc2o1 | 58.7 |  | > 80 | > 80 |  |  |  |
| OC(CO/N=C(\Cl)c1nc2ccccc2o1)CN1CCOCC1 (stereo unspecified) | 61.7 |  | > 80 | > 80 |  |  |  |
| CC(C)N(CC(O)CO/N=C(\Cl)c1nc2ccccc2o1)CC1CC1 (stereo unspecified) | 6.3 | inactive | 32.7 | 24.4 |  |  |  |
| CO/C(=N\OCC(O)CN1CCCCC1)c1nc2ccccc2o1 (stereo unspecified) |  |  | > 80 | > 80 |  | Not Active |  |
| OC(CO/N=C/c1nc2ccccc2o1)CN1CCCCC1 (stereo unspecified) |  |  | > 80 | > 80 |  | Not Active |  |
| OC(CO/N=C(\Cl)c1nc2ccccc2s1)CN1CCCCC1 (stereo unspecified) | 13.5 | inactive | 26.5 | 49.1 |  |  |  |
| CC(C)N(CC(O)CO/N=C(\Cl)c1nc2ccccc2o1)C(C)(C)C (stereo unspecified) | 9.9 | inactive | 40.3 | 30.8 |  |  |  |
| OC(CO/N=C(\Cl)c1nc2c(F)cccc2o1)CN1CCCCC1 (stereo unspecified) | 6.9 | inactive | 20.3 | 40.2 |  |  |  |
| OC(CO/N=C(\Cl)c1nc2ccc(Cl)cc2o1)CN1CCCCC1 (stereo unspecified) | 9 | inactive | 20 | 44.2 |  |  |  |
| OC(CO/N=C(\Cl)c1nc2ccccc2o1)CN1CCCC(F)C1 (stereo unspecified) | 20 | inactive | 49.8 | 52.7 |  |  |  |
| OC(CO/N=C(\Cl)c1nc2cc(Cl)ccc2o1)CN1CCCCC1 (stereo unspecified) | 6.3 | inactive | 23.2 | 31.4 |  |  |  |
